Experimental data published in ChEMBL document CHEMBL2093137, “WHO-TDR NTD Screening”.
Values after ≈ are worked out from the molar mass of the structure shown.

Columns and labels:
Leishmania infantum = experiment: WHO-TDR: Leishmaniasis; format: functional, organism-based, Mus musculus; details: Macrophage
How it was run: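 Following previously published standard procedures, a whole-organism screen was run on Leishmania infantum MHOM/MA(BE)/67 amastigotes within murine peritoneal macrophages, with a reference drug as positive control. The 10,000 compounds tested formed a diverse Life Chemicals library filtered for drug-likeness and reactive groups. Potency against the parasite is reported as IC50.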

Onchocerca lienalis = experiment: (§1) WHO-TDR: Onchocerciasis; format: functional; set-up: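 at 12.5 µM on microfilariae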
How it was run: (§2)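 Values are reported as percent inhibition and as IC50. They come from a whole-organism screen of a 10,000-compound diverse Life Chemicals library against microfilariae of Onchocerca ochengi or Onchocerca lienalis. The screen followed previously published standard procedures, with reference drugs as positive controls.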

[1] = WHO-TDR: Cytotoxicity; format: toxicity, cell-based; details: human, MRC5 cells
Trypanosoma cruzi = experiment: WHO-TDR: Chagas disease; format: functional, organism-based, Homo sapiens; details: MRC5
How it was run: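 Intracellular amastigotes of the Trypanosoma cruzi Tulahuen CL2 beta-galactosidase strain, grown in MRC-5SV2 human lung fibroblast host cells, were tested in a whole-organism screen. The compounds came from a 10,000-member diverse Life Chemicals library that had been filtered for drug-likeness and reactive groups. Previously published standard procedures were followed, with a reference drug as positive control, and potency is reported as IC50.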

Brugia malayi [2] = experiment: (§3) WHO-TDR: Lymphatic Filariasis; format: functional; set-up: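 tested at 10 µM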
How it was run: (§4)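 Values are percent inhibition and IC50 from a whole-organism screen against Brugia malayi microfilariae. The compounds, 10,000 in all, came from a diverse Life Chemicals library filtered for drug-likeness and reactive groups.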

Brugia malayi [3] = experiment: as §3; format: functional; set-up: concentration or dose not given beside the values; how it was run: as §4; remark: listed apart in the source
[4] = test system: Trypanosoma brucei brucei; experiment: WHO-TDR: Human African Trypanosomiasis (HAT); format: functional, organism-based; details: Squib-427
How it was run: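 Bloodstream forms of the Trypanosoma brucei Squib 427 strain were tested in a whole-organism screen with a diverse library from Life Chemicals of 10,000 compounds. Before screening, the library was filtered for drug-likeness and for reactive groups. The assay used previously published standard procedures and included reference drugs as positive controls. Potency against the parasite is expressed as IC50.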

Schistosoma mansoni = experiment: WHO-TDR: Schistosomiasis; format: functional; set-up: concentration or dose not given beside the values
How it was run: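 Values are reported as percent inhibition and IC50. They come from a whole-organism screen of a 10,000-compound diverse Life Chemicals library against larval and/or adult worms of Schistosoma mansoni, Puerto Rican strain. The library had been filtered for drug-likeness and reactive groups.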

Plasmodium falciparum K1 = experiment: WHO-TDR: Malaria; format: functional, organism-based, Homo sapiens; details: Erythrocyte
How it was run: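 Following previously published standard procedures, with a reference drug serving as positive control, compounds were tested on the Plasmodium falciparum K1 strain inside human red blood cells. The 10,000-compound diverse set came from Life Chemicals after filtering for drug-likeness and reactive groups. Potency against the parasite appears as IC50.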

Onchocerca ochengi [5] = experiment: as §1; format: functional; set-up: concentration or dose not given beside the values; how it was run: as §2
Onchocerca ochengi [6] = experiment: as §1; format: functional; set-up: concentration or dose not given beside the values; how it was run: as §2; remark: listed apart in the source

| Structure (SMILES) | IC50 (Leishmania infantum) [mg/L] | % Inhibition (Onchocerca lienalis) [%] | IC50 [1] [mg/L] | IC50 (Trypanosoma cruzi) [mg/L] | % Inhibition (Brugia malayi [2]) [%] | % Inhibition (Brugia malayi [3]) [%] | IC50 [4] [mg/L] | % Inhibition (Schistosoma mansoni) [%] | IC50 (Plasmodium falciparum K1) [mg/L] | % Inhibition (Onchocerca ochengi [5]) [%] | % Inhibition (Onchocerca ochengi [6]) [%] |
| --- | --- | --- | --- | --- | --- | --- | --- | --- | --- | --- | --- |
| c1ccc2c(CCNc3[nH]cnc4ncnc3-4)c[nH]c2c1 | > 8.35 | 13.4 | 1.91 (≈ 6.87 µM) | 0.588 (≈ 2.11 µM) | 0 | 0 | > 8.35 | 0 | > 8.35 |  |  |
| CCOC(=O)c1c(NC(=O)c2sc3ccccc3c2Cl)sc2c1CCN(C)C2 | 4.58 (≈ 10.5 µM) | 0 | 3.6 (≈ 8.29 µM) | 0.568 (≈ 1.31 µM) | 33.33 | 33.33 | 1.95 (≈ 4.49 µM) | 0 | > 14.1 |  |  |
| CC(C)(C)c1ccc(-c2csc(NC(=O)c3ccc4ncsc4c3)n2)cc1 | 4.24 (≈ 10.8 µM) | 33.3 | 7.77 (≈ 19.7 µM) | 0.891 (≈ 2.26 µM) | 50 | 0 | 3.46 (≈ 8.8 µM) | 0 | 2.77 (≈ 7.04 µM) |  |  |
| COc1ccc(CC(=O)NCCS(=O)(=O)N2CCN(c3ncccn3)CC2)cc1OC | 0.437 (≈ 0.972 µM) |  | > 13.5 | > 13.5 | 0 | 0 | > 13.5 | 33.3 | > 13.5 | 0 |  |
| CN(c1ccccc1)c1nnc(-c2ccc(NC(=O)Cc3cccs3)cc2)s1 | 3.95 (≈ 9.71 µM) |  | > 12.2 | > 12.2 | 0 | 25 | > 12.2 |  | > 12.2 | 100 |  |
| O=C(C1CCCC1)N1CCc2ccc(NS(=O)(=O)c3ccc4c(c3)OCCO4)cc21 | 0.416 (≈ 0.971 µM) |  | > 12.9 | > 12.9 | 0 | 0 | > 12.9 | 0 | > 12.9 | 0 |  |
| CC(C)N1CCc2c(sc(NC(=O)COc3ccc(Cl)cc3Cl)c2C(N)=O)C1 | 0.465 (≈ 1.05 µM) | 20 | 3.18 (≈ 7.19 µM) | 0.595 (≈ 1.35 µM) | 33.33 | 0 | 4.6 (≈ 10.4 µM) | 0 | 3.35 (≈ 7.57 µM) |  |  |
| CCN1CCc2c(sc(NC(=O)c3ccccc3)c2-c2nc3ccccc3s2)C1 | 4.43 (≈ 10.6 µM) | 0 | 3.75 (≈ 8.94 µM) | 0.514 (≈ 1.23 µM) | 0 | 0 | 1.22 (≈ 2.91 µM) | 25 | 2.17 (≈ 5.17 µM) |  |  |
| CCC(=O)c1c(NC(=O)c2ccc(C)cc2)sc2c1CCN(CC)C2 | 2.32 (≈ 6.51 µM) | 0 | > 11.8 | 0.479 (≈ 1.34 µM) | 33.33 | 33.33 | 0.321 (≈ 0.9 µM) | 0 | 1.87 (≈ 5.24 µM) |  |  |
| CN1CCc2c(OCC(=O)N3N=C(c4cccs4)CC3c3ccc(F)cc3)cccc2C1=O (stereo not given) | 0.947 (≈ 2.04 µM) | 0 | > 13.9 | 2.3 (≈ 4.96 µM) | 90 | 0 | 4.45 (≈ 9.6 µM) | 0 | 7.38 (≈ 15.9 µM) |  |  |
| N#Cc1cnc2c(F)cccc2c1Nc1ccc(Br)cc1 | > 11.4 |  | > 11.4 | > 11.4 | 0 | 0 | > 11.4 | 0 | > 11.4 | 100 |  |
| O=C(C1CC1)N1CCc2ccc(NS(=O)(=O)c3ccc4c(c3)CCCC4)cc21 | > 11.9 |  | 1.28 (≈ 3.24 µM) | 0.829 (≈ 2.09 µM) | 0 | 0 | 3.85 (≈ 9.71 µM) | 0 | > 11.9 | 0 |  |
| CN1CCc2c(sc(NC(=O)C3COc4ccccc4O3)c2-c2nc3ccccc3s2)C1 (stereo not given) | 4.86 (≈ 10.5 µM) | 0 | 5.39 (≈ 11.6 µM) | 2.48 (≈ 5.35 µM) | 33.33 | 66.67 | 0.48 (≈ 1.04 µM) | 0 | 3.38 (≈ 7.29 µM) |  |  |
| CCCC(=O)Nc1nnc(-c2ccc(C)cc2)s1 | > 7.84 | 0 | > 7.84 | > 7.84 | 0 | 100 | > 7.84 | 0 | > 7.84 |  |  |
| O=C(Nc1ccc(C(F)(F)F)cc1)N1CCN(Cc2nnnn2-c2ccccc2)CC1 | > 12.9 |  | > 12.9 | > 12.9 | 0 | 0 | 6.01 (≈ 13.9 µM) |  | > 12.9 | 100 |  |
| Cc1ccc(-n2ccnc2N2CCN(C(=O)c3ccccc3SC(F)F)CC2)cc1 | > 13.9 |  | 13.9 (≈ 32.6 µM) | 0.531 (≈ 1.24 µM) | 0 | 0 | 4.57 (≈ 10.7 µM) | 58.3 | 3.65 (≈ 8.53 µM) | 100 |  |
| Cc1cc(NC(=O)C2CCCN(S(=O)(=O)c3ccccc3)C2)on1 (stereo not given) | 0.339 (≈ 0.97 µM) |  | > 10.5 | > 10.5 | 0 | 0 | > 10.5 | 41.7 | > 10.5 | 0 |  |
| CC1CCN(C(C)CNC(=O)Nc2ccccc2C(F)(F)F)CC1 (stereo not given) | > 10.3 |  | 7.77 (≈ 22.6 µM) | 3.39 (≈ 9.87 µM) |  |  | 0.333 (≈ 0.971 µM) | 0 | 2.22 (≈ 6.46 µM) | 0 | 0 |
| O=C(CN1CCC(C(=O)Nc2ccc(Oc3ccccc3)cc2)CC1)Nc1ccc(F)cc1 | 0.695 (≈ 1.55 µM) |  | > 13.4 | > 13.4 |  |  | > 13.4 | 0 | > 13.4 | 0 | 0 |
| O=C(Nc1onc2c1CCC2)c1cccc(F)c1 | > 7.39 |  | 4.88 (≈ 19.8 µM) | 2.12 (≈ 8.63 µM) |  |  | 2.42 (≈ 9.83 µM) | 0 | > 7.39 | 100 | 0 |
